Measurements taken from the EternaBench riboswitch data.

Test system: MS2 coat protein
Assay: apparent Kd, MS2 coat protein; higher = weaker binding; RNA-MaP array; FMN 200 µM where present
Method in brief: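 The apparent Kd is reported as the median of filtered per-cluster binding-curve fits. To get these curves, designs transcribed by stalled E. coli RNA polymerase on Illumina sequencing-chip clusters were titrated with SNAP-549-labelled MS2 coat protein from 0.7 or 1.5 nM, doubling to 3 µM. Titrations were run without and then with constant ligand in 100 mM Tris-HCl pH 7.5, 80 mM KCl, 4 mM MgCl2, BSA, DTT, yeast tRNA and Tween-20, and green signal was normalised to red-channel RNA signal and control-cluster median Fmax.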

[1] = designed as: ON switch for flavin mononucleotide, no ligand
[2] = ligand present: flavin mononucleotide, designed as: ON switch for flavin mononucleotide
[3] = designed as: OFF switch for flavin mononucleotide, no ligand
[4] = ligand present: flavin mononucleotide, designed as: OFF switch for flavin mononucleotide

Sequence	apparent Kd [1] [nM]	apparent Kd [2] [nM]	apparent Kd [3] [nM]	apparent Kd [4] [nM]
GCGAUUUUGUAAGGAUAUACUCGAGUUUUAAGAGUAGAAGGUACUUACAUGAGGAUCACCCAUGUCUAACGUAAUACUAGUCGC	10.3	9.24		
AAAACUGGAGGAUAUACAUGAGGAUCACCCAUGUGUGGGUAUACUGUGUCGGCGUCAGGUAGAAGGCCACAAAA			108	88.7
CAGUACUGAGGAUAUACAUGAGGAUCACCCAUGUAUCCUAGCUAGGAAACUAGCAAAAGUAGAAGGCAGUACUG			16	156
UUACACUUGAGGGUCUCCCUUGACAUGAGGAUCACCCAUGUGCAGGAUAUACGUGUGAUGGUAUAGUAGAAGGGCACUCUAUGU			23	29.7
AAAACCUCAUGAGGAUAUCCAACAUGAGGAUCACCCAUGUUAGUCUCAGUACUAGGUACUUGAGAGGAGAAGGCAUGCCAGGGC	123	36.2		
AUGUGGUUCCCGGCCAUCGUGUACGAGGAUAUCCUCGAACAUGAGGAUCACCCAUGUAACGUUGUGGAGAAGGCGUACGCUUGG	130	7.73		
UUUUAUAAUACCUCAUGUACAUGAGGAUCACCCAUGUUAACUAAGGAUAUAUAUAAAUUAAUAAUGUAGAAGGUAGUAAUAUUU			16.5	14.3
GCUAGAGCAGGAUAUCUAGAUCCACACAUGAGGAUCACCCAUGUACAGUCGAAAGACUGAAGAGAAGGGCUCUAGC			69.7	92.7
UCUGCCGCCGUGAGGAUAUGCCCGCAAAAACGCGGGCAGAAGGCACAUGAGGAUCACCCAUGUCCCGCGGUUUU			13.9	33.6
AACUGACGACAUCAGUUGCGUAGGCAGGAUAUACAUGAGGAUCACCCAUGUGCAUGAUGCUACGAGUAGAAGGGCCGAGGCGAU			6.77	13.4
CAAUAUAACACAGGAUAUGUCUCGUUUACAUGAGGAUCACCCAUGUCCGAAACAGAAGGGUGACCCGAUAUAGGACGUUGGGUG	56.3	18		
GCAUGGUAUGAGAAGGCAUAUUUAAUCUAACAACAUGUUUACAUGAGGAUCACCCAUGUUACCAAUGAGGAUAUCAUACCGUGC			7.31	7.28
UUGGUUGUCGUAGGAUAUGUAGGAUAUUCCUACAUGAGGAUCACCCAUGUUCGCAUGGAAGAAGGACAGAAUGACGAUGACCAG	1110	27.1		
GGAUCUUGGGUCAGGAUAUGCUGGUAUUUUUGCCAGCAGAAGGGACAUGAGGAUCACCCAUGUUCUUGGUUUUG			10.7	13.9
AAGGUGUUAGGAUAUCGAAGGUUGUGGCAGGCGGGAAUUUGCGAGAAGGAACAUGAGGAUCACCCAUGUAAAAU			24.4	25.8
AAACCACAUGAGGAUCACCCAUGUGAUAAAAGCAUAGGAUAUCUGGAUGUGAGAGGCGGCAGAGAAGGAUGCACGC	61.5	53.9		
UAAGCGCAGGAGAAGGGCACUGGACGCUCGCUACAUGAGGAUCACCCAUGUGCAGGAUAUCCGGCGCCACCCGCAAACUCGGUG			15.8	72.1
AUCAGCUCGUCAGGAUAUACAUCACUGCUUCGGCAGUGUGGUAAGGUCACAUGAGGAUCACCCAUGUAGAAGGGACGAGCUGAU			8.48	106
GAUCUCGUAGUGAGGAUAUUGCUCAUAGACAAUAGUAAGAAGGCACAUGAGGAUCACCCAUGUCGAGUGAGGUU			69.9	143
AGCUGUGGCAGAGGAUAUACCUCAAUAAUCCAUUGCAAAUAGCGAUGGACAUGAGGAUCACCCAUGUAGAAGGCUGUCUCAGCA			323	733
UUAUAUAGUGUGAGGAUAUGCUGGUCCUUGGAUCAGCAGAAGGCACAUGAGGAUCACCCAUGUAGUUUAUUAUU			30.2	130
AGUGUGUUAGGAUAUCGCAUAUGCUGGAGGAGGUGGAGUUACGAGAAGGAACAUGAGGAUCACCCAUGUAGGAC			28.2	26.5
GGUCCAUCAUGAGGAUAUGGCACCUUAUUGGUGCCAGAAGGCGUGUCUAUAGACAUGAGGAUCACCCAUGUAAUAAAUUGGACC	614	49.6		
GACCUAUAGGUAGGAUAUCAUUGCGAUUAGCUAUGAGAAGGACCACAUGAGGAUCACCCAUGUCCUCUAAUUAGCCAUUUGGUC			380	1040
GGGAUGCUAGGAUAUACAUCGGGCUCCAGGAUGUUCCGGGAACAUGAGGAUCACCCAUGUAGAAGGAGCUAAAG			67.9	53.5
CCGCUAAUAGGAUAUACAUGAGGAUCACCCAUGUCACUCUUCAUUGGUGUCUCUUCAAGUAGAAGGGUUGCUCA			28.5	28.1
AUAUCUCUGUAAGGAUAUAGAUGGUGUAAGCCUCCGACAUGAGGAUCACCCAUGUUAUAUGUUGUCUAGAAGGUACAGUGUCGG	1110	898		
GUGCACACUCGAGGAUAUCGGAGAGUUCUCCUUCGAGAAGGCGAUUCGUGCCGUGUUAUUCUGGACAUGAGGAUCACCCAUGUG	84.2	32.4		

Sequence	apparent Kd [1] [nM]	apparent Kd [2] [nM]	apparent Kd [3] [nM]	apparent Kd [4] [nM]
CGAGGUGGAGUGAGGAUAUCGUGUUCGAAAGAACGUGAGAAGGCACAUGAGGAUCACCCAUGUGAUCCUGCUCG			105	360
GGUCAGCUAGGAUAUACAUGAGGAUCACCCAUGUACUGACCCAUGCGGGAGUCCGCAUGUAGAAGGAGCAAAAU			20.9	22.6
UGCCGUGUACAGAAGGGCGACAUGAGGAUCACCCAUGUCUCCUUGUUGGUCGUAGGAUAUGUACCGUGGCUCUCACCUGUGGGA			5.57	6.95
CGCUAUUACAUGAGGAUCACCCAUGUAUAUAUUGUAUUUUCGUAGGAUAUGCAGAAGAUUAAAGUGCAGAAGGACGUAAUAGCG	29.1	7.48		
AAAAUCAAUUGAGGAUAUUCAUACACUACAUACGGAGAAGGCAAACAAUCAUGAGGACAUGAGGAUCACCCAUGUUGUGACCAU	22.3	16.3		
GAGUGGAAGGCCGCUACAUGAGGAUCACCCAUGUGCUAAGCACAGGAUAUCGCGCGGGCCCGGCGCGAGAAGGGUGACGGCCUU	1010	272		
AUUUAGAGAGGAUAUAUUAUGUGAAACAUGAGGAUCACCCAUGUAAUAUGAUGGAUAUAAAUAGAAGGCUCAUUUA			33	24.4
CAGUCUACAGGAUAUACAUGAGGAUCACCCAUGUAAAUUCACUUUCGGUAGUCUACAUGUAGAAGGGUAGACUG			125	38.8
AGGAGAAAUGUAGGAUAUGGGUAUAUAUAUGGGCAAAGCGCAUAUAUAUACCCAGAAGGACAUGAGGAUCACCCAUGUUUCCCU			12.5	12.9
AAAAAUAGAGGAUAUACAUGAAAAAAAAAAAAAAAAAAAAAACAUGAGGAUCACCCAUGUAGAAGGCUAAAAAA			45.3	30.3
UUGGACGUCGUAGGAUAUGUAGGAUAUUCCAACAUGAGGAUCACCCAUGUUGACAUGGAAGAAGGACAGAAGGACGAUGUCCAU	4.28	3.63		
AAACAUGUCCGAGGAUAUCUGAGAUCAUUUUCAAGAGAAGGCGGACAUGAGGAUCACCCAUGUCUCUCCUCAUCAACUCCACAU			7.47	39.1
UUGAGGUCAGGAUAUGCAUGGCGGGACUUGCGUCGUGGCGUGCAGAAGGGACAUGAGGAUCACCCAUGUGGAGU			145	236
UUGGACGUCGUAGGAUAUGUAGGAUAUUCCUACAUGAGGAUCACCCAUGUUGACAUGGAAGAAGGACAGAAGGGCGAUGUCCAU	352	5.27		
CCCGCAACAUGAGGAUCACCCAUGUAGGAUAUCGCUAUUGUAAUCAUGAAACAUGAUUACAAUAGCGAGAAGGACAUAUGCGGG			6.77	10.4
GCUUCACAUGAGGAUCACCCAUGUCUUCGGAGUCGAGGAUAUGGUCACUGUAAACAGUGGCCAGAAGGCGAGGAGC	54.1	35		
GGUGGACAUGAGGAUCACCCAUGUGAGGAUAUCGGCUGGCUAGUGGCUGACGGCUGCUCGAGAAGGCGCAUUGU			78.3	107
AAGCGAGGGACAGGAUAUGCGGCAAAACUUUCCGCAGAAGGGUCGACAUGAGGAUCACCCAUGUCCUUACGCUCCAAGUAGAGG	189	277		
AAUCUGUGAGGAUAUGGUGAGUAGUGCCUGAGCGCUGCUCACCAGAAGGCACAUGAGGAUCACCCAUGUAUGAA			31.2	99.6
UCAUUUCUGUAAGGAUAUAUAAACAUGACGAUACAUGAGGAUCACCCAUGUGUAGAAGGUACAAAUACAUAUAAUGCAAUGUUC			14.8	12.9
UUAUUAGCAGGAUAUAUCCAGGAUUACAUGAGGAUCACCCAUGUGACCGCUUGAGAUUCUAUAGAAGGGCUUUAUU			29.6	29.8
UAAUGUAUAUAGGAUAUCUAGCUGGAUACAGCUAGAGAAGGAUGUACAUGAGGAUCACCCAUGUAAAUCGAUCA			23.2	55.7
CCAUGGCAUGUAGGAUAUAUCUGACAAAGUCAGAUAGAAGGACAUGAGGAUCACCCAUGUAAACCGAAAGGAACAUAGCCAUGG			6.36	6.96
GUGCACAUUCGAGGAUAUCGGAGAGGGAUCCUUCGAGAAGGCGAUUCAUGCUGUGUUAUUCUGGACAUGAGGAUCACCCAUGUG	265	125		
AAUAAACUCACAGGAUAUAGCAUAGGUCGCGUGAACUUACAGGCGACGAUGCUAGAAGGGUGACCACAUGAGGAUCACCCAUGU	892	172		
GGACAUGUCGUUUACAUGAGGAUCACCCAUGUCGAUAGACAUGAGGAUAUCGAUACAAAUUGUAUCGAGAAGGCAUGCAUGUCC	91.2	23.5		
AUGGUUCGAUUAGGAUAUUAUAGAUUGAAUAGUAUGAUUUACAUGAGGAUCACCCAUGUUACAUAUAAGAAGGAAUCGAAUCAU			20.1	11.6
